Activity calls are given as the source filed them. The calls are words filed in the database; no cut-off is given here.
Tests used:
[1] = tested on: HepG2; test: Cytotoxicity against human HepG2 cells expressing CES2 gene expressing CES2 gene after 5 to 6 days by MTT assay; assay type: functional
[2] = tested on: HepG2; test: Antitumor activity against human HepG2 cells expressing CES2 gene xenografted in pentyl PABC-doxazolidine-pretreated NOD/SCID mouse assessed as slowing of large, rapidly growing tumor growth at 5 mg/kg, iv administered on day 45 after tumor implantation; assay type: functional, organism-based; parameters: dose 5 mg/kg
Procedure, shortened: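 NOD/SCID females, 4–6 weeks old, each given ~1.5 × 10⁷ N-Hep G2 cells s.c. in the left flank; 10 mice/group. Dosed i.v. by tail vein on days 7, 14 and 21, in mg/kg Dox-equivalent, from DMSO diluted into D5W (5% DMSO/95% D5W), 100 µL/mouse. Vehicle-only controls. The 3 mg/kg group was redosed at 5 mg/kg on days 45 and 52. Tumor volume (π × short diameter² × long diameter/6) measured weekly.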

[3] = tested on: Mus musculus; test: Toxicity in NOD/SCID mouse xenografted with human HepG2 cells expressing CES2 gene assessed as survival at 4 mg/kg, iv administered on day 7, 14 and 21 after tumor implantation; assay type: organism-based; parameters: dose 4 mg/kg, route intravenous; details: in vivo
Procedure, shortened: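 Female NOD/SCID mice, 4–6 weeks old, 10 per group. About 1.5 × 10⁷ N-Hep G2 cells were injected s.c. into the left flank. Tail-vein i.v. dosing (mg/kg Dox-equivalent weight) was given on days 7, 14 and 21. Vehicle was 5% DMSO/95% D5W, and controls received vehicle only. Body weight was measured weekly over the first 5 weeks. Survival was followed to study end.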

[4] = Toxicity in pentyl PABC-doxazolidine-treated NOD/SCID mouse xenografted with human HepG2 cells expressing CES2 gene assessed as mortality rate at 5 mg/kg, iv administered on day 52 after tumor implantation; assay type: organism-based; parameters: dose 5 mg/kg, route intravenous; details: in vivo, read-out: Activity
Procedure, shortened: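 NOD/SCID females carried s.c. left-flank N-Hep G2 xenografts (about 1.5 × 10⁷ cells). They first received i.v. 3 mg/kg Dox-equivalent on days 7, 14 and 21. The same group was then redosed i.v. at 5 mg/kg on days 45 and 52 in 5% DMSO/95% D5W. There were 10 mice per group. Deaths were counted to the end of the study.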

[5] = tested on: NCI-H1435; test: Antitumor activity against human NCI-H1435 cells expressing CES2 gene xenografted in athymic nude mouse assessed as inhibition of tumor growth at 4 mg/kg, iv administered on day 7, 14 and 21 after tumor implantation; assay type: functional, organism-based; parameters: dose 4 mg/kg
Procedure, shortened: (§1)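 Athymic nude females, 4–6 weeks old, given ~2 × 10⁶ H1435 cells s.c. in the left flank on day 0; 10 mice/group. I.v. tail-vein doses (Dox-equivalent mg/kg) in 5% DMSO/95% D5W on days 7, 14 and 21, with all groups retreated on days 56, 63 and 70; vehicle controls. Caliper volume π × short² × long/6. Cube roots analysed with day-7 size as baseline covariate, by period.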

[6] = tested on: NCI-H1435; test: Antitumor activity against human NCI-H1435 cells expressing CES2 gene xenografted in athymic nude mouse assessed as inhibition of tumor growth at 3 mg/kg, iv administered on day 7, 14 and 21 after tumor implantation; assay type: functional, organism-based; parameters: dose 3 mg/kg; procedure, shortened: as §1
[7] = tested on: NCI-H1435; test: Antitumor activity against human NCI-H1435 cells expressing CES2 gene xenografted in pentyl PABC-doxazolidine-pretreated athymic nude mouse assessed as inhibition of tumor growth at 3 to 4 mg/kg, iv administered on day 63 after tumor implantation; assay type: functional, organism-based; procedure, shortened: as §1
[8] = tested on: Mus musculus; test: Toxicity in athymic nude mouse xenografted with human NCI-H1435 cells expressing CES2 gene at 3 to 4 mg/kg, iv administered on day 7, 14 and 21 after tumor implantation; assay type: organism-based; parameters: dose 3-4 mg/kg, route intravenous; details: in vivo
[9] = tested on: Mus musculus; test: Toxicity in athymic nude mouse xenografted with human NCI-H1435 cells expressing CES2 gene assessed as occurrence of diarrhea at 3 to 4 mg/kg, iv administered on day 7, 14 and 21 after tumor implantation; assay type: organism-based; parameters: dose 3-4 mg/kg, route intravenous; details: in vivo
[10] = tested on: NCI-H1435; test: Antitumor activity against human NCI-H1435 cells expressing CES2 gene xenografted in athymic nude mouse assessed as reduction in tumor size at 3 to 4 mg/kg, iv administered on day 7, 14 and 21 after tumor implantation; assay type: functional, organism-based; procedure, shortened: as §1
[11] = tested on: NCI-H1435; test: Antitumor activity against human NCI-H1435 cells expressing CES2 gene xenografted in athymic nude mouse assessed as slowing of tumor growth at 4 mg/kg, iv administered as three weekly infusion from day 21 to 56 after tumor implantation; assay type: functional, organism-based; parameters: dose 4 mg/kg; procedure, shortened: as §1
[12] = tested on: Mus musculus; test: Toxicity in athymic nude mouse xenografted with human NCI-H1435 cells expressing CES2 gene assessed as appearance of fibrotic damage in heart tissue administered with six iv injection of 3 to 4 mg/kg by hematoxylin/eosin staining-based microscopy; assay type: organism-based; parameters: dose 3-4 mg/kg, route intravenous; details: in vivo
Procedure, shortened: (§2)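 Hearts and livers taken from the H1435 nude-mouse study (six i.v. injections) after CO₂/cervical dislocation. Fixed in 10% formalin for 24 h, paraffin-embedded, and cut at 4 µm. Slides deparaffinized in xylene and ethanol, stained with Mayer's hematoxylin for 2 min, blued in 1% ammonium hydroxide, and counterstained with eosin for 30 s. Examined by light microscopy.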

[13] = tested on: Mus musculus; test: Toxicity in iv dosed athymic nude mouse xenografted with human NCI-H1435 cells expressing CES2 gene assessed as appearance of cytoplasmic lipid droplets in hepatocytes administered as six injection by hematoxylin/eosin staining-based microscopy; assay type: organism-based, Hepatocyte; procedure, shortened: as §2
[14] = tested on: Mus musculus; test: Toxicity in athymic nude mouse xenografted with human NCI-H1435 cells expressing CES2 gene assessed as occurrence of fatty liver administered with six iv injection of 3 mg/kg by hematoxylin/eosin staining-based microscopy; assay type: organism-based; parameters: dose 3 mg/kg, route intravenous; details: in vivo; procedure, shortened: as §2
[15] = tested on: Mus musculus; test: Toxicity in athymic nude mouse xenografted with human NCI-H1435 cells expressing CES2 gene assessed as occurrence of fatty liver administered with six iv injection of 4 mg/kg by hematoxylin/eosin staining-based microscopy; assay type: organism-based; parameters: dose 4 mg/kg, route intravenous; details: in vivo
Procedure, shortened: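 Female athymic nude mice, 4–6 weeks old, 10 per group. About 2 × 10⁶ H1435 cells were implanted s.c. into the left flank. I.v. tail-vein doses (Dox-equivalent) were given on days 7, 14, 21, 56, 63 and 70 in 5% DMSO/95% D5W. At sacrifice, organs were fixed in 10% formalin for 24 h and paraffin-embedded. Sections were cut at 4 µm and stained with hematoxylin/eosin for microscopy.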

[16] = tested on: Mus musculus; test: Toxicity in athymic nude mouse xenografted with human NCI-H1435 cells expressing CES2 gene assessed as vacuolar degeneration of kidney tissue administered with six iv injection of 3 to 4 mg/kg by hematoxylin/eosin staining-based microscopy; assay type: organism-based; parameters: dose 3-4 mg/kg, route intravenous; details: in vivo
Procedure, shortened: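 Kidney and ileum taken from the H1435 nude-mouse study (six i.v. injections). Formalin-fixed for 24 h, paraffin-embedded, and cut into 4 µm sections. Sections deparaffinized in xylene, rehydrated through an ethanol series, stained in Harris hematoxylin for 50 s with eosin, then dehydrated and mounted. Morphology assessed by microscopy.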

[17] = Metabolic stability in NOD/SCID mouse plasma up to 24 hrs by reverse-phase HPLC analysis; assay type: ADME, cell-free; details: read-out: Stability
Procedure, shortened: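 PPD from a 1 mM DMSO stock diluted 10 µL into 190 µL of plasma (healthy NOD/SCID mouse, or pooled human from 40 donors) at 37 °C; sampled at 0 and 24 h. Samples digested with proteinase K (2 mg/mL) for 4 h at 37 °C, then run on C18 reverse-phase HPLC with a triethylammonium acetate pH 6.0/acetonitrile gradient, detection at 480 nm.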

[18] = tested on: NCI60; test: Growth inhibition of human NCI60 cells after 2 days by sulforhodamine B assay; assay type: functional, cell-based

Question: For `CCCCCOC(=O)Nc1ccc(COC(=O)N2CO[C@@H]3[C@H](C)O[C@@H](O[C@H]4C[C@](O)(C(=O)CO)Cc5c(O)c6c(c(O)c54)C(=O)c4c(OC)cccc4C6=O)C[C@@H]32)cc1`, which logIC50 [1] is on record?
Answer: -6.9

Question: What about the Activity [2] of the same molecule?
Answer: Active

Question: What about the Activity [3] of the same molecule?
Answer: Non-toxic

Question: And the mortality [4]?
Answer: 60%

Question: What about the inhibition [5] of the same molecule?
Answer: Active

Question: And the inhibition [6]?
Answer: Active

Question: What about the inhibition [7] of the same molecule?
Answer: Active

Question: And the Activity [8]?
Answer: Non-toxic

Question: What about the Activity [9] of the same molecule?
Answer: Non-toxic

Question: And the Activity [10]?
Answer: inactive

Question: And the Activity [11]?
Answer: inactive

Question: What about the Activity [12] of the same molecule?
Answer: Non-toxic

Question: What about the Activity [13] of the same molecule?
Answer: Dose-dependent effect

Question: And the Activity [14]?
Answer: Non-toxic

Question: What about the Activity [15] of the same molecule?
Answer: Toxic

Question: And the Activity [16]?
Answer: Non-toxic

Question: What about the remaining at 24 h [17] of the same molecule?
Answer: 16%

Question: What about the “growth inhibition (GI)” value [18] of the same molecule?
Answer: Active

Reference: ChEMBL document CHEMBL1153806, “Preclinical efficacy of a carboxylesterase 2-activated prodrug of doxazolidine” (J Med Chem, 2009)
